Activity calls are given as the source filed them. The calls are words filed in the database; no cut-off is given here.

The target in assay [1] is T1, Sphingosine kinase 2 (Homo sapiens, UniProt Q9NRA0).
T1 sequence (Q9NRA0 whole entry): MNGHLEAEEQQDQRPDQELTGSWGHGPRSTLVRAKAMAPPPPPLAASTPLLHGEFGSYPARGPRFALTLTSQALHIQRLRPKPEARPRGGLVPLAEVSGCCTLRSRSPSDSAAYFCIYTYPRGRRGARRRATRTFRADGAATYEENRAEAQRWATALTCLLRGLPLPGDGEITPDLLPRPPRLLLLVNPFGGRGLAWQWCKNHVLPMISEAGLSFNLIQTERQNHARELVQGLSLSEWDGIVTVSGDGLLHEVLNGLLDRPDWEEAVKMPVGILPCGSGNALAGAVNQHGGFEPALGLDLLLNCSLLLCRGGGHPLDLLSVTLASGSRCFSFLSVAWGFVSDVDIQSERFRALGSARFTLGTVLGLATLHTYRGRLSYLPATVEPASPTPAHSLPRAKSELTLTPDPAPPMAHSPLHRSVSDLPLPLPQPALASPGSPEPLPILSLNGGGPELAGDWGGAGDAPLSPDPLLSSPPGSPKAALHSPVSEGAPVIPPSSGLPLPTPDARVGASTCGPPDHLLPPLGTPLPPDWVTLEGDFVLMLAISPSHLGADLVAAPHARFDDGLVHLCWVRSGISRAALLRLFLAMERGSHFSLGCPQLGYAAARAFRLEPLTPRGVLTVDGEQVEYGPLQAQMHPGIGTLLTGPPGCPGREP
The experiment in a line: Inhibition of recombinant human N-terminal His-tagged SphK2 (2 to 654 residues) expressed in baculovirus infected Sf21 cells using d-erythro-sphingosine as substrate incubated for 1 hr by ADP-Glo assay. Background: ADP-Glo first removes unused ATP, then detects ADP through luciferase.

The target of assay [2] is T2, Sphingosine kinase 2 (Homo sapiens) (UniProt Q9NRA0).
T2 sequence (whole entry): T1 sequence (Q9NRA0 whole entry)
As to the kind of experiment: Inhibition of recombinant human N-terminal His-tagged SphK2 (2 to 654 residues) expressed in baculovirus infected Sf21 cells at 125 uM using d-erythro-sphingosine as substrate incubated for 1 hr by ADP-Glo assay relative to control.

The subject of the next assay is U-251. The experiment in a line: Cytotoxicity against human U-251MG cells assessed as reduction in cell viability at 125 uM incubated for 24 hrs by Hoechst 33258 and PI staining based imaging analysis. Type of assay: functional. In a few lines:
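U-251 MG glioblastoma cells grown in RPMI-1640 with 10% FBS, 1 mM sodium pyruvate and 1x Pen-Strep at 37 °C, 5% CO2. Seeded at 3000 cells/well, left about 16 h, then medium replaced with fresh medium containing 125 µM compound for 24 h. Stained with Hoechst 33258 for total cells and propidium iodide for apoptotic cells. Triplicate, S.E. reported.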

Assay [3] concerns the target T1, Sphingosine kinase 2. As to the kind of experiment: Inhibition of recombinant human Flag-tagged SphK2 transfected in HEK293 cells using d-erythro-sphingosine as substrate by [gamma32P]-ATP based assay.
The target of another assay is Sphingosine kinase 1 (Homo sapiens, UniProt Q9NYA1). As to the kind of experiment: Inhibition of recombinant human Flag-tagged SphK1 transfected in HEK293 cells using d-erythro-sphingosine as substrate by [gamma32P]-ATP based assay.
Sequence of Sphingosine kinase 1 (Q9NYA1 whole entry): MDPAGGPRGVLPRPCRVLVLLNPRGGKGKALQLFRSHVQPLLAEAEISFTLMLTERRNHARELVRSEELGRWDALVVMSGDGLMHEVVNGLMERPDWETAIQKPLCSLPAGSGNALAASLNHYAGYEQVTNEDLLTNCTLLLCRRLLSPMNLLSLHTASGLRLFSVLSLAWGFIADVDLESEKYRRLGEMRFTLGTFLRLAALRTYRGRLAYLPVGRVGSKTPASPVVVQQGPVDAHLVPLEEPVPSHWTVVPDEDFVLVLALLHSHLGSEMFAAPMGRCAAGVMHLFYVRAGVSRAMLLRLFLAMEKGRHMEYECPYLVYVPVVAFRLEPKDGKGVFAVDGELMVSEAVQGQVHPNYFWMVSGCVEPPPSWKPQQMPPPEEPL

With `COc1ccc(-c2cn(Cc3ccc(-c4noc([C@@H]5CCCN5C(=N)N)n4)cc3)nn2)cc1`, the IC50 (commonly the concentration at which inhibition is half-maximal) on Sphingosine kinase 2 [1] stood at 266 nM. In assay [2], the inhibition (as a rule, the share of the control response that was lost under treatment) is above 50%. In addition, the inhibition entry with U-251 is “Active”.
In the case of `N=C(N)N1CCC[C@H]1Cc1nc(-c2ccc(Cn3cc(-c4ccccn4)nn3)cc2)no1`, in assay [2], the inhibition is above 50%.
`N=C(N)N1CCC[C@H]1Cc1nc(-c2ccc(Nc3nc(-c4cccc(C(F)(F)F)c4)cs3)cc2)no1`: on Sphingosine kinase 2 [1], the IC50 came out at 280 nM. The inhibition in assay [2] was above 50%.
With `N=C(N)C1(c2nc(-c3ccc(Cn4cc(C5CC5)nn4)cc3)no2)CC1`, in assay [2], the inhibition is above 50%.
In the case of `N=C(N)N1CCC[C@H]1c1nc(-c2ccc(Cn3cc(-c4ccccc4)nn3)cc2)no1`, in assay [2], the inhibition was above 50%.
With `Cn1cc(-c2cn(Cc3ccc(-c4noc(C5(C(=N)N)CC5)n4)cc3)nn2)cn1`, the inhibition in assay [2] is above 50%. Further, in the assay on U-251, the inhibition entry is “Active”.
Regarding `Cn1cc(-c2cn(Cc3ccc(-c4noc(C[C@@H]5CCCN5C(=N)N)n4)cc3)nn2)cn1`, in assay [2], the inhibition was above 50%.
As for `CCCCc1cn(Cc2ccc(-c3noc([C@@H]4CCCN4C(=N)N)n3)cc2)nn1`, the IC50 at Sphingosine kinase 2 [1] stood at 254 nM. In assay [2], the inhibition is above 50%.
Take `N=C(N)N1CCC[C@H]1Cc1nc(-c2ccc(Cn3cc(-c4ccccc4)nn3)cc2)no1`: the inhibition in assay [2] was above 50%. For the same compound, the inhibition entry in the assay on U-251 is “Active”.
With `Cc1ccc(S(=O)(=O)Nc2cccc(/C=N/c3ccccc3NS(=O)(=O)c3ccc(C)cc3)c2)cc1`, the Ki (usually the equilibrium dissociation constant of an inhibitor or competing ligand from its target) at Sphingosine kinase 2 [3] was 6900 nM; at Sphingosine kinase 1 it was 27000 nM.
Turning to `COc1ccc(-c2cn(Cc3ccc(-c4noc(C[C@@H]5CCCN5C(=N)N)n4)cc3)nn2)cc1`, in assay [2], the inhibition is above 50%. Further, the inhibition entry with U-251 is “Active”.
Regarding `N=C(N)C1(c2nc(-c3ccc(Cn4cc(-c5ccccc5)nn4)cc3)no2)CC1`, the inhibition in assay [2] was above 50%. In addition, the inhibition result with U-251 is “Active”.
Consider `N=C(N)N1CCC[C@H]1c1nc(-c2ccc(Cn3cc(C4CC4)nn3)cc2)no1`, for which, at Sphingosine kinase 2 [1], the IC50 turned out to be 248 nM. Besides, the inhibition in assay [2] was above 50%.
In the case of `N=C(N)N1CCC[C@H]1c1nc(-c2ccc(Cn3cc(-c4ccc(C(F)(F)F)cc4)nn3)cc2)no1`, the IC50 on Sphingosine kinase 2 [1] was 359 nM. The inhibition in assay [2] was above 50%. Also, the inhibition entry in the assay on U-251 was “Active”.
Turning to `N=C(N)N1CCC[C@H]1Cc1nc(-c2ccc(Cn3cc(-c4ccc(C(F)(F)F)cc4)nn3)cc2)no1`, in the assay with U-251, the inhibition result was “Active”.
With `N=C(N)N1CCC[C@H]1c1nc(-c2ccc(Cn3cc(-c4ccccn4)nn3)cc2)no1`, the inhibition in assay [2] was above 50%.
As to `N=C(N)N1CCC[C@H]1c1nc(-c2ccc(Cn3cc(-c4ccc(F)cc4)nn3)cc2)no1`, the IC50 at Sphingosine kinase 2 [1] stood at 391 nM. For the same compound, the inhibition in assay [2] was above 50%.
Take `N=C(N)N1CCC[C@H]1c1nc(-c2ccc(Cn3cc(-c4cccs4)nn3)cc2)no1`: the IC50 on Sphingosine kinase 2 [1] stood at 687 nM. Also, in assay [2], the inhibition is above 50%.
For the compound `O=C(NCc1ccncc1)C12CC3CC(C1)CC(c1ccc(Cl)cc1)(C3)C2` [ABC-294640], in the assay with U-251, the inhibition at 125 µM was 50%.
